Experimental data as given in ChEMBL document CHEMBL1128446, “Pyrazinoic acid esters with broad spectrum in vitro antimycobacterial activity” (1995).
In brackets after ≈: the same amount, converted by molar mass.

Tested on: Mycobacterium tuberculosis
Test: Minimum Inhibitory Concentration for PZA resistant forms against Mycobacterium tuberculosis ATCC 35828
Format: functional
How it was run: (§1)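 Broth macrodilution in tubes of modified Middlebrook 7H10 broth (agar and malachite green omitted) with 10% OADC and 0.05% Tween 80 at pH 5.8. Cultures were grown 3 days at 37 °C on a rotary shaker, then diluted with 7H10 broth to 1 Klett unit/mL. Stocks were made in water or DMSO and filter-sterilised; 2-fold serial dilutions were tested. Tubes shaken 7–10 days at 37 °C, with a drug-free control. MIC = lowest concentration (μg/mL) with no visible turbidity.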

Row | Compound | MIC [µg/mL]
1 | CCCCCCCCC(CC)OC(=O)c1cnc(Cl)cn1 (centres undefined) | 0.25 (≈ 0.799 µM)
2 | CCCCCCCCCCC(OC(=O)c1cnc(Cl)cn1)C(C)(C)C (centres undefined) | 16 (≈ 43.4 µM)
3 | O=C(OC(c1ccccc1)c1ccccc1)c1cnc(Cl)cn1 | 16 (≈ 49.3 µM)
4 | CCCOC(=O)c1cnc(C)cn1 | 1 (≈ 5.55 µM)
5 | CC(OC(=O)c1cnc(Cl)cn1)c1ccc(Br)cc1 (centres undefined) | 16 (≈ 46.8 µM)
6 | CCCCCCC(C)(CCCCC)OC(=O)c1cnc(Cl)cn1 (centres undefined) | 16 (≈ 46.9 µM)
7 | Cc1ccc(C(C)OC(=O)c2cnc(Cl)cn2)cc1 (centres undefined) | 2 (≈ 7.23 µM)
8 | CCCCCCC(C)(C)OC(=O)c1cnc(Cl)cn1 | 0.25 (≈ 0.878 µM)
9 | CCCCCCCC(C)(CCCCC)OC(=O)c1cnc(Cl)cn1 (centres undefined) | 8 (≈ 22.5 µM)
10 | CCCCCCCCCCOC(=O)c1cnc(F)cn1 | 4 (≈ 14.2 µM)
11 | CCCCCCCCCOC(=O)c1cnc(C)cn1 | 2 (≈ 7.57 µM)
12 | O=C(OCCc1ccc(Cl)cc1)c1cnc(Cl)cn1 | 32 (≈ 108 µM)
13 | CCCCCCCC(C)(CCCC)OC(=O)c1cnc(Cl)cn1 (centres undefined) | 16 (≈ 46.9 µM)
14 | CCCCCCCC(OC(=O)c1cnc(Cl)cn1)C(C)(C)C (centres undefined) | 2 (≈ 6.12 µM)
15 | CC(C)(OC(=O)c1cnc(Cl)cn1)c1ccccc1 | > 16
16 | CCCCCCCOC(=O)c1cnc(C)cn1 | 1 (≈ 4.23 µM)
17 | CCCCCCC(C)OC(=O)c1cnc(F)cn1 (centres undefined) | 4 (≈ 15.7 µM)

Row | Compound | MIC [µg/mL]
18 | COC(=O)c1cnc(F)cn1 | 8 (≈ 51.2 µM)
19 | CCCCCCCC(OC(=O)c1cnc(Cl)cn1)C(C)C (centres undefined) | 2 (≈ 6.39 µM)
20 | O=C(OCc1ccc(Br)cc1)c1cnc(Cl)cn1 | > 16
21 | CCCCCC(C)(CCCCC)OC(=O)c1cnc(Cl)cn1 | 16 (≈ 48.9 µM)
22 | CCCCCCCCC(C)(CCCC)OC(=O)c1cnc(Cl)cn1 (centres undefined) | 8 (≈ 22.5 µM)
23 | CCCCCCOC(=O)c1cnc(F)cn1 | 8 (≈ 35.4 µM)
24 | CCCCCCCCCC(C)(C)OC(=O)c1cnc(Cl)cn1 | 16 (≈ 48.9 µM)
25 | CCCCCCC(C)(CCCCCC)OC(=O)c1cnc(Cl)cn1 | 0.5 (≈ 1.41 µM)
26 | COC(=O)c1cnc(C)cn1 | > 16
27 | O=C(OCCc1ccccc1)c1cnc(Cl)cn1 | 4 (≈ 15.2 µM)
28 | CC(C)(C)C(OC(=O)c1cnc(Cl)cn1)c1ccccc1 (centres undefined) | 16 (≈ 52.5 µM)
29 | CCCCCCCCC(C)(C)OC(=O)c1cnc(Cl)cn1 | 0.25 (≈ 0.799 µM)
30 | CCCCCC(C)(CCCC)OC(=O)c1cnc(Cl)cn1 (centres undefined) | 16 (≈ 51.1 µM)
31 | CCC(C)(CC)OC(=O)c1cnc(Cl)cn1 | 4 (≈ 16.5 µM)
32 | CCCCC(OC(=O)c1cnc(Cl)cn1)c1ccccc1 (centres undefined) | 8 (≈ 26.2 µM)
33 | CCCCCCC(C)(CCCC)OC(=O)c1cnc(Cl)cn1 (centres undefined) | 16 (≈ 48.9 µM)

Tested on: Mycobacterium tuberculosis
Test: Minimum Inhibitory Concentration against Mycobacterium tuberculosis ATCC 35828 PZA resistant form
Format: functional
How it was run: as §1

Row | Compound | MIC [µg/mL]
34 | Cc1cnc(C(=O)O)cn1 | > 64
35 | CCCCCCCCCCCC(C)OC(=O)c1cnc(Cl)cn1 (centres undefined) | 0.5 (≈ 1.47 µM)
36 | Cc1cc(C(C)(C)C)c(OC(=O)c2cnccn2)c(C(C)(C)C)c1 | 128 (≈ 392 µM)
37 | NC(=O)c1cnccn1 [PYRAZINAMIDE] | 2050 (≈ 16600 µM)
38 | O=C(O)c1cnc(Cl)cn1 | 64 (≈ 404 µM)
39 | CCCCCCCOC(=O)c1cnc(Cl)cn1 | < 0.03
40 | CCCCCCCCCCOC(=O)c1cnc(Cl)cn1 | 0.5 (≈ 1.67 µM)
41 | CCCCCCCCC(C)OC(=O)c1cnc(Cl)cn1 (centres undefined) | < 0.03
42 | CC(C)(C)OC(=O)c1cnc(Cl)cn1 | 0.5 (≈ 2.33 µM)
43 | CCCCCOC(=O)c1cnc(Cl)cn1 | 0.12 (≈ 0.525 µM)
44 | CCCCCCOC(=O)c1cnc(Cl)cn1 | 0.5 (≈ 2.06 µM)
45 | O=C(O)c1cnccn1 [PYRAZINOIC ACID] | 32 (≈ 258 µM)
46 | C=CCOC(=O)c1cnc(Cl)cn1 | 2 (≈ 10.1 µM)
47 | CCCCCCCCCCOC(=O)c1cnccn1 | 0.25 (≈ 0.946 µM)
48 | CCCCOC(=O)c1cnc(Cl)cn1 | 0.5 (≈ 2.33 µM)
49 | CC(C)COC(=O)c1cnccn1 | 64 (≈ 355 µM)
50 | CC(C)COC(=O)c1cnc(Cl)cn1 | 2 (≈ 9.32 µM)
51 | CCOC(=O)c1cnc(Cl)cn1 | > 16

Row | Compound | MIC [µg/mL]
52 | CCCCCCCC(C)OC(=O)c1cnc(Cl)cn1 (centres undefined) | 2 (≈ 7.02 µM)
53 | CCCCCCCCCCCOC(=O)c1cnc(Cl)cn1 | 0.5 (≈ 1.6 µM)
54 | O=C(Oc1c(Br)cc(Br)cc1Br)c1cnccn1 | 32 (≈ 73.2 µM)
55 | CCCCCCCCCC(C)OC(=O)c1cnc(Cl)cn1 (centres undefined) | 1 (≈ 3.2 µM)
56 | COC(=O)c1cnccn1 | 64 (≈ 463 µM)
57 | CCCCCCCCOC(=O)c1cnc(Cl)cn1 | < 0.03
58 | O=C(Oc1cccc2ccccc12)c1cnccn1 | 8 (≈ 32 µM)
59 | O=C(Oc1ccc(F)cc1)c1cnccn1 | 16 (≈ 73.3 µM)
60 | CCCCCCC(C)OC(=O)c1cnc(Cl)cn1 (centres undefined) | 0.5 (≈ 1.85 µM)
61 | CCCCCC(CC)OC(=O)c1cnc(C)cn1 (centres undefined) | 1 (≈ 3.99 µM)
62 | CCCOC(=O)c1cnc(Cl)cn1 | 0.25 (≈ 1.25 µM)
63 | COC(=O)c1cnc(Cl)cn1 | 16 (≈ 92.7 µM)
64 | CCCCCCCCCCCCCCCOC(=O)c1cnccn1 | 1 (≈ 2.99 µM)
65 | O=C(OCc1ccccc1)c1cnc(Cl)cn1 | 1 (≈ 4.02 µM)
66 | CCCCCC(C)OC(=O)c1cnc(Cl)cn1 (centres undefined) | 0.06 (≈ 0.234 µM)
67 | CCCCCCCCCOC(=O)c1cnc(Cl)cn1 | < 0.03
68 | O=C(OCc1ccccc1)c1cnccn1 | 2 (≈ 9.34 µM)

Tested on: Mycobacterium tuberculosis
Test: Minimum Inhibitory Concentration against Mycobacterium tuberculosis ATCC 35828 for PZA resistant form
Format: functional
How it was run: as §1

Row | Compound | MIC [µg/mL]
69 | CCCCCC(CC)OC(=O)c1cnc(Cl)cn1 (centres undefined) | 1 (≈ 3.69 µM)
